OX1R antag-1: OX1R (human) antagonism | O43613 | OX1R-expressing cells, FRET antagonist read-out | inhibition, % at 6.6 µM | actives 1.8% (n = 330,000); in the data active = inhibition mostly above about 38%, no sharp cut-off; inactive = mostly below about 40%
OX1R antag-2: blocks the human orexin 1 receptor; O43613; CHO/OX1R cells, Fluo-8 calcium fluorescence, orexin A; inhibition, % at 5 µM; actives 0.43% (n = 330,000); AID 434989;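 active = inhibition above its plate's threshold, mean inhibition of all tested compounds on the plate plus 3 SD, cut at about 37% in these data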
CHO parental Ca: counter-screen for OX1R antagonists: effect in parental CHO cells; parental CHO-K1, ATP-induced calcium, Fluo-8 fluorescence; inhibition, % at 5.6 µM; actives 0.63% (n = 330,000); AID 463079;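 active = inhibition above that plate's mean sample inhibition plus 3 SD, cut at about 26% in these data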
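Assay system: parental CHO cells; Read-out basis: percent inhibition of ATP-evoked calcium rise, normalized to controls; Benchmarks: ATP and no-ATP DMSO wells; Compound dosing: single nominal dose of 5.6 µM per compound; Signal: Fluo-8 calcium dye fluorescence; Also added: ATP as calcium-mobilizing challenge; Repeats: singlicate.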
TAAR1 antagonist: human TAAR1 antagonism | CHO RD-HGA16 TAAR1, Fluo-8 calcium fluorescence, antagonist | inhibition, % at 3 µM | actives 1.5% (n = 360,000);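 active = inhibition above a per-plate cutoff, the mean inhibition of test compounds on that plate plus 3 SD, cut at about 49% in these data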
Target sequence (Q96RJ0 whole entry, looked up): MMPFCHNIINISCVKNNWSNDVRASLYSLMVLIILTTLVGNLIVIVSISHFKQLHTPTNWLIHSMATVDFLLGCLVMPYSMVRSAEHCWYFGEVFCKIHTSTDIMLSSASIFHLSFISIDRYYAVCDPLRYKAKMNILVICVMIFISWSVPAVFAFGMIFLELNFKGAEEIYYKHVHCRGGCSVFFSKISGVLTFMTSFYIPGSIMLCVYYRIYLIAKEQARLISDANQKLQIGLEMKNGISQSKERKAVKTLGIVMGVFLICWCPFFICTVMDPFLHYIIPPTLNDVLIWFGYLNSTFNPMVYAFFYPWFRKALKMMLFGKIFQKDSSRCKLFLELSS
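System: RD-HGA16 CHO cells with stable hTAAR1 and Gα16 | Probe or stimulus: EC80 β-phenethylamine stimulus | Dosing: 3 µM, single point | Times: Dye loading 75 min at 37 °C, then 30 min room temperature | Measured by: Fluo-8 calcium-sensitive fluorescence | Read-out basis: % inhibition of agonist calcium response | Replicates: n of 1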
TAAR1 agonist: agonists of human TAAR1; CHO RD-HGA16 TAAR1, Fluo-8 calcium fluorescence; vehicle wells 0%, saturating PEA agonist 100%; activation, % at 3 µM; actives 0.99% (n = 360,000); AID 624467;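 active = activation above the mean activation of all test compounds in the run plus 3 SD, cut at about 38% in these data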
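Test system: RD-HGA16 (CHO) cells co-expressing Gα16 and hTAAR1 | Doses: Single dose, 3 µM | Schedule: 17-24 h seeding, 75 min 37 °C dye, 30 min RT | Evaluation: % activation from peak over basal fluorescence ratio, DMSO-to-PEA scaled | Technique: Kinetic Fluo-8 calcium fluorescence | Benchmarks: Low control DMSO, high control PEA (EC100)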
GPR7 antag: blocks human GPR7 receptor signaling | GPR7-expressing cells, fluorescence antagonist assay | P48145 | actives 1.1% (n = 290,000) | AID 1861 | inhibition, % at 4.4 µM; in the data active = inhibition above about 16%, passing the limit was not always enough;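 also: cells stimulated with the agonist NPW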
Target sequence (P48145 whole entry, looked up): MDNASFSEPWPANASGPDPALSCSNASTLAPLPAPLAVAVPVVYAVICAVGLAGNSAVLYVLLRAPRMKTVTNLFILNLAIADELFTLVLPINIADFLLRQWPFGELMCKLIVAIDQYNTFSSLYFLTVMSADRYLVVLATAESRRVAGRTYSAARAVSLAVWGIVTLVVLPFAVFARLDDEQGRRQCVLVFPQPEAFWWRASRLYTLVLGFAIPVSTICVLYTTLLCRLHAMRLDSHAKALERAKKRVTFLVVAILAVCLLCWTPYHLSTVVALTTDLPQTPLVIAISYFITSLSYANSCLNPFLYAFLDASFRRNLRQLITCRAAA
nonsel antag count: counter-screen for TAAR1 antagonists: nonselective antagonists. inhibition, % at 3 µM. counterscreen cell line, calcium fluorescence, antagonist mode. shares compounds with TAAR1 antagonist. actives 77% (n = 2,400); in the data active = inhibition above about 22%;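 also: CHO-Ga16 host cells stimulated with ATP at an EC80 level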
TAAR1 ant conf: confirmation of human TAAR1 antagonists; shares compounds with TAAR1 antagonist; TAAR1-expressing cells, fluorescence antagonist read-out; inhibition, % at 3 µM; actives 40% (n = 2,400); AID 651785; in the data active = inhibition above about 49%;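 also: CHO-Ga16 host cells challenged with agonist PEA near its EC80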
Ga16 nonsel ag: nonselective Ga16 agonism, counter-screen | Ga16-expressing cells, calcium fluorescence, agonist counterscreen | shares compounds with TAAR1 antagonist | activation, % at 3 µM | actives 18% (n = 2,400) | AID 651953; in the data active = activation above about 12%
TAAR1 ag count: counter-screen for human TAAR1 antagonists: TAAR1 agonists; shares compounds with TAAR1 antagonist; hTAAR1 cell line, fluorescence activation, agonist mode; activation, % at 3 µM; actives 2% (n = 2,400); in the data active = activation above about 37%;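 also: CHO cells stably expressing TAAR1 with calcium dye readout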
Hits are given with their value; n = inactive; x = no result shown. A selection: hits, their analogues and other compounds. The true share with any hit is near 4.6%.

SMILES | OX1R antag-1 | OX1R antag-2 | CHO parental Ca | TAAR1 antagonist | TAAR1 agonist | GPR7 antag | nonsel antag count | TAAR1 ant conf | Ga16 nonsel ag | TAAR1 ag count
O=C(Nc1cccc(-c2cnc3ccccc3n2)c1)c1cccc(NC(=O)c2ccco2)c1 | 49.4 | n | n | 74.3 | n | n | 39.1 | 63.4 | 12.1 | n
CCCOc1ccc(N2C(=O)CC(N3CCN(c4ccccc4F)CC3)C2=O)cc1 (centres undefined) | n | n | n | n | n | n | x | x | x | x
COc1ccccc1NC(=O)Nc1ccc(NC(=O)c2ccccc2O)cc1 | n | n | n | 61.0 | n | n | 39.0 | n | n | n
CC(=O)NC(c1ccc(F)c(F)c1)c1nc(-c2ccc3c(c2)OCO3)cs1 (centres undefined) | x | x | x | n | n | x | x | x | x | x
CN(C)S(=O)(=O)c1cccc(NC(=O)COC(=O)c2cn(-c3ccccc3)nc2-c2ccccc2)c1 | n | n | n | n | n | n | x | x | x | x
CCN(c1ccccc1)S(=O)(=O)c1ccc(OC)c(NC(=O)Cc2ccc(F)cc2)c1 | n | n | n | 103.6 | n | x | n | n | n | n
COc1ccc(-c2cc(-c3ccc(O)cc3)nc(N)c2C#N)cc1OC | n | n | n | 50.4 | n | n | 26.2 | n | n | n
COC(=O)C1C(c2ccccc2)C(C(=O)N2CCOCC2)C1c1ccccc1 (centres undefined) | n | n | n | n | n | n | x | x | x | x
O=C(Nc1cccc(S(=O)(=O)NC2=NCCCCC2)c1)c1cc(-c2ccco2)nc2ccccc12 | n | n | n | 50.9 | n | n | 30.3 | n | n | n
O=C(COc1ccc(-c2ccccc2)cc1)N/N=C/c1cc(O)ccc1Br | n | n | n | 53 | n | n | 22 | n | n | n
O=C(O)CC1CCC(=C(Cl)Cl)C1 (centres undefined) | n | n | n | n | n | n | x | x | x | x
O=C1c2ccc3c4c(ccc(c24)C(=O)N1CCCCO)C(=O)N(CCCCO)C3=O | x | x | x | n | n | n | x | x | x | x
COc1ccc(CNC(=O)Cc2csc(NC(=O)Nc3ccccc3OC)n2)cc1 | n | n | n | 56.3 | n | x | n | n | n | n
CCCCN1CC[C@H]2C=CC[C@@H](C(=O)Nc3ccc(Cl)c(C(F)(F)F)c3)[C@H]2C1=O | n | n | n | n | n | x | x | x | x | x
O=C(OCC(=O)N1CCN(C(=O)c2ccco2)CC1)c1cc(-c2ccccc2)nc2ccccc12 | n | n | n | 57.0 | n | n | 25.6 | n | n | n
Cc1ccc(S(=O)(=O)N2CCOCC2)cc1C(=O)Nc1ccc(-c2cn3ccsc3n2)cc1 | n | n | n | 73.7 | n | n | 30.4 | 74.5 | n | n
O=C(C1CCN(S(=O)(=O)c2cccc3cccnc23)CC1)N1CCn2c1nc1ccccc12 | n | n | n | 59.5 | n | n | 28.1 | n | n | n
O=C(CCN1C(=O)/C(=C\c2ccccc2Cl)SC1=S)Nc1cccnc1 | n | n | n | 49.9 | n | n | 47.7 | 69.2 | 17.8 | n
CN(Cc1cccc2cnccc12)C(=O)CCc1nnc(CCc2ccccc2)o1 | n | n | n | n | n | n | x | x | x | x
COC(=O)c1cnc(Nc2nc(C(N)COCc3ccccc3)cs2)nc1C(F)(F)F (centres undefined) | x | x | x | n | n | x | x | x | x | x
CCOCCCn1c(SCc2nc3ccccc3s2)nc2ccccc2c1=O | n | n | n | 49.0 | n | n | n | n | n | n
CC(=O)c1ccccc1NC(=O)COC(=O)c1cc(C)oc1C | n | n | n | 54 | n | x | n | n | n | n
N#Cc1ccc(-c2ccc(OCC(=O)NN=Cc3ccncc3)cc2)cc1 | n | n | n | 54 | n | x | 26 | 53 | 13 | n
COC(=O)N/N=C/c1c(C)cc(C)cc1C | n | n | n | n | n | n | x | x | x | x
COCCNC(=O)C(c1ccc(F)cc1)N(C(=O)CCC(=O)Nc1ccccn1)c1cccc(C)c1 (centres undefined) | n | n | n | n | n | n | x | x | x | x
SMILES | OX1R antag-1 | OX1R antag-2 | CHO parental Ca | TAAR1 antagonist | TAAR1 agonist | GPR7 antag | nonsel antag count | TAAR1 ant conf | Ga16 nonsel ag | TAAR1 ag count
C=CCN1C(=O)CN=C1Nc1cccc(C)c1 | n | n | n | n | n | n | x | x | x | x
COc1ccc(NC(=O)COc2ccc(N(C)S(=O)(=O)c3ccc(C)cc3)cc2)cc1 | n | n | n | n | n | n | x | x | x | x
Cc1oc2cc(O)cc(C)c2c(=O)c1-c1cnn(-c2ccccc2)c1 | n | n | n | 57.5 | n | n | 32.9 | n | n | n
COc1ccc(Br)cc1CNC(=O)C1CCCN(c2nc3ccccc3o2)C1 (centres undefined) | n | n | n | n | n | n | x | x | x | x
O=C(Nc1ccc(F)cc1)C(c1ccccc1)N1CCN(C(=O)c2ccco2)CC1 (centres undefined) | n | n | n | n | n | n | x | x | x | x
CCCn1cnc2c(=O)oc3ccccc3c21 | n | n | n | n | n | n | x | x | x | x
CCOc1ccc(NC(=O)c2ccc(NC(=O)c3ccc(CN4CCOCC4)cc3)cc2)cc1 | n | n | n | 61 | n | n | 29 | n | n | n
O=[N+]([O-])c1ccc(/C=C2\CCC(C3=CCCC3)=C2N2CCOCC2)cc1 | n | n | n | n | n | n | x | x | x | x
C[C@H](O)[C@@H]1C(=O)N2CCc3ccc(-c4cccc(F)c4)cc3[C@@H]2C[C@@H]1N(C)C(=O)Nc1ccccc1 | x | x | x | n | n | x | x | x | x | x
N#Cc1cccc(NC(=O)c2cc(C3CCCCN3C(=O)CCCc3ccccc3)on2)c1 (centres undefined) | x | x | x | 61.3 | n | x | 34.3 | 53.9 | n | n
O=C(CC1C(=O)NCCN1Cc1cccc(F)c1)NCCCCCN1CCOCC1 (centres undefined) | n | n | n | n | n | n | x | x | x | x
COc1ccc(-c2ccc3c(n2)CCCN3S(=O)(=O)c2ccccc2)cc1 | x | x | x | 78 | n | x | 38 | 52 | n | n
COc1cc(C(=O)N/N=C/c2cc([N+](=O)[O-])cs2)cc(OC)c1OC | n | n | n | 102 | n | n | n | n | n | n
Cc1cc(C)c(C)c(S(=O)(=O)Nc2ccc3cn[nH]c3c2)c1C | n | n | n | n | n | x | x | x | x | x
Cc1cc(/C=N\NC(=O)c2cccs2)c(C)n1-c1ccc2ncccc2c1 | n | n | n | 103 | n | n | 34 | 98 | 12 | n
CC1C(=O)N(Cc2cn(CCC3OCCO3)nn2)CCS(=O)(=O)N1Cc1ccc(-c2ccc(Cl)c(Cl)c2)cc1 (centres undefined) | x | x | x | 75 | n | x | 38 | n | 15 | n
Cc1cnc(Sc2ncccc2[N+](=O)[O-])nc1 | n | n | n | n | n | n | x | x | x | x
O=C(Nc1ccc(CN2CCOCC2)cc1)c1ccc2ccccc2c1 | n | n | n | n | n | n | x | x | x | x
